Source: ChEMBL document CHEMBL2321845, “Discovery of 4-Aryl-2-benzoyl-imidazoles as tubulin polymerization inhibitor with potent antiproliferative properties” (J Med Chem, 2013)
Active and inactive are the calls of the source. The calls are words filed in the database; no cut-off is given here.

What was measured:
LNCaP = experiment: Cytotoxicity against human LNCAP cells assessed as growth inhibition after 96 hrs by SRB assay; format: functional, cell-based
Procedure, shortened: (§1)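 Plated at 1000–5000 cells/well depending on growth rate and treated with graded compound concentrations for 96 h, three to five replicates. Cell number was measured by SRB: 10% TCA fixation, 0.4% SRB staining, absorbance at 540 nm. IC50 relative to untreated control came from a nonlinear regression fit.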

PC-3 [1] = experiment: Cytotoxicity against human PC3 cells assessed as growth inhibition after 96 hrs by SRB assay; format: functional, cell-based; conditions: PC-3, 96 h; procedure, shortened: as §1
DU-145 = experiment: Cytotoxicity against human DU145 cells assessed as growth inhibition after 96 hrs by SRB assay; format: functional, cell-based; conditions: Homo sapiens, DU-145, 96 h
A-375 = experiment: Cytotoxicity against human A375 cells assessed as growth inhibition after 48 hrs by SRB assay; format: functional, cell-based; conditions: A-375, 48 h
Procedure, shortened: (§2)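 Melanoma cells from ATCC, grown in DMEM with 10% FBS at 37°C under 5% CO2. Seeded at 1000–5000 cells/well according to growth rate and exposed to a range of compound concentrations for 48 h, in three to five replicates. Cells were fixed with 10% TCA, stained with 0.4% SRB and read at 540 nm.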

MDA-MB-435 = experiment: Cytotoxicity against human MDA-MB-435 cells assessed as growth inhibition after 48 hrs by SRB assay; format: functional, cell-based; conditions: MDA-MB-435, 48 h
[2] = Cytotoxicity against human MDA-MB-435/LCC6MDR1 cells assessed as growth inhibition after 48 hrs by SRB assay; format: functional, cell-based, MDA-MB-435/LCC6 MDR1; conditions: Homo sapiens, MDA-MB-435/LCC6 MDR1, 48 h
[3] = Cytotoxicity against human WM164 cells assessed as growth inhibition after 48 hrs by SRB assay; format: functional, cell-based; conditions: WM164, 48 h
Procedure, shortened: as §2, with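 “nm. IC50 (50% growth inhibition versus untreated control) was taken from nonlinear regression of % survival against concentration.” for “nm.”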

PC-3 [4] = experiment: Cell cycle arrest in human PC3 cells assessed as accumulation at G2/M phase after 24 hrs by propidium iodide staining based FACS analysis (reference value: 18%); format: functional
PPC-1 = experiment: Cytotoxicity against human PPC1 cells assessed as growth inhibition after 96 hrs by SRB assay; format: functional, cell-based; conditions: PPC-1, 96 h; procedure, shortened: as §1
[5] = Resistance index, ratio of IC50 for human MDA-MB-435/LCC6 MDR1 cells to IC50 for human MDA-MB-435 cells; format: functional
Bos taurus = organism: Bos taurus; experiment: Competitive binding affinity to bovine brain tubulin after 1 hr by mass spectrometry binding assay in presence of colchicine; format: tissue-based
Tubulin (Sus scrofa) = Tubulin (Sus scrofa) (UniProt P02554+P02550); experiment: Inhibition of pig brain tubulin polymerization measured every 1 min for 40 mins by microplate reader analysis
Procedure, shortened: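 Polymerization was followed with a fluorescence-enhanced tubulin polymerization assay kit.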

Chain of Tubulin (Sus scrofa) (P02550 whole entry, looked up): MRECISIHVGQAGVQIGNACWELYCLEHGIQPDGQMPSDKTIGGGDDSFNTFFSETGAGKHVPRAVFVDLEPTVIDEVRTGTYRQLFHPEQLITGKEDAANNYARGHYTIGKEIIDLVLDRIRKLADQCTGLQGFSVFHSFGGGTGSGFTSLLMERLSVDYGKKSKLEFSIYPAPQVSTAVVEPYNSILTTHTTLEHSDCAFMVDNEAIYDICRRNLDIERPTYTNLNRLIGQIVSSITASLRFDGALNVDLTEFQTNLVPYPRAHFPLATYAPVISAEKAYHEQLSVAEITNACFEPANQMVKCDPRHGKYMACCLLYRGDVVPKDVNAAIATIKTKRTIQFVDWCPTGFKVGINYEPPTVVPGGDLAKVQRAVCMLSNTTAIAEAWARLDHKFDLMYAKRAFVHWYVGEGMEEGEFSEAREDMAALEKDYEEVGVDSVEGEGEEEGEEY
Chain of Tubulin (Sus scrofa) (P02554 whole entry, looked up): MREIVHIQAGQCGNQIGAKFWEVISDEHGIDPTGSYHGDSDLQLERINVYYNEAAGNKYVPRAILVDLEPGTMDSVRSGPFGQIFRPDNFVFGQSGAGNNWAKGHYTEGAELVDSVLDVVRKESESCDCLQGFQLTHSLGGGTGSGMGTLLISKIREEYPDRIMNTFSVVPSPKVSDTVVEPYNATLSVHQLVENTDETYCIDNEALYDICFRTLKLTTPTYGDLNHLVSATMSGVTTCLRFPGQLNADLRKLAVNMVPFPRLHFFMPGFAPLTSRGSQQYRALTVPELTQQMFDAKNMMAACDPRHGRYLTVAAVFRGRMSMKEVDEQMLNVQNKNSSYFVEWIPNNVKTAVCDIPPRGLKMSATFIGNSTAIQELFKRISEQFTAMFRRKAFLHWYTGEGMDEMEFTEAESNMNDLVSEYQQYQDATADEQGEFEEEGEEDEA

Row | Compound | IC50 (LNCaP) [nM] | IC50 (PC-3 [1]) [nM] | IC50 (DU-145) [nM] | IC50 (A-375) [nM] | IC50 (MDA-MB-435) [nM] | IC50 [2] [nM] | IC50 [3] [nM] | Activity (PC-3 [4]) | Activity (PC-3 [4]; record 2) | IC50 (PPC-1) [nM] | Ratio IC50 [5] | Activity (Bos taurus) | inhibition (Tubulin (Sus scrofa))
1 | COc1cc(C(=O)c2nc(-c3ccc(Br)cc3)c[nH]2)cc(OC)c1OC | 15 | 33 | 66 | 29 | 58 | 43 | 31 | Dose-dependent effect | <=70% | – | – | – | –
2 | COc1cc(C(=O)c2nc(-c3ccc(C(F)(F)F)cc3)c[nH]2)cc(OC)c1OC | 47 | 93 | 210 | 123 | 120 | 175 | 143 | – | – | 74 | 0.8 | – | –
3 | CC[C@]1(O)C[C@@H]2CN(CCc3c([nH]c4ccccc34)[C@@](C(=O)OC)(c3cc4c(cc3OC)N(C)[C@H]3[C@@](O)(C(=O)OC)[C@H](OC(C)=O)[C@]5(CC)C=CCN6CC[C@]43[C@@H]65)C2)C1 | – | – | – | – | – | – | – | – | – | – | – | inactive | Dose-dependent effect
4 | COc1cc(C(=O)c2nc(-c3ccccc3)c[nH]2)cc(OC)c1OC | 6 | 14 | 22 | 9 | 24 | 11 | 14 | Dose-dependent effect | <=70% | 13 | 0.5 | Active | Active
5 | COc1cc(C(=O)c2nc(-c3ccccc3)cn2-c2ccccn2)cc(OC)c1OC | 20 | – | 37 | 14 | 11 | 15 | 6 | – | – | 8 | – | Active | –
6 | COc1cc(C(=O)c2nc(-c3ccccc3)cn2C)cc(OC)c1OC | – | 16 | 26 | 9 | 16 | 18 | 33 | Dose-dependent effect | <=70% | 13 | – | – | Active
7 | CCn1cc(-c2ccccc2)nc1C(=O)c1cc(OC)c(OC)c(OC)c1 | 29 | 25 | 66 | 28 | 26 | 33 | 16 | Dose-dependent effect | <=70% | – | – | – | –
